ChEMBL document CHEMBL5724801, “EUbOPEN Chemogenomics Library - Multiplex” (2024)
“And” between values parts separate entries of the source, which are not always exact repeats. Equal values may be shown once.

System: U2OS
Test: Multiplex assay against U2OS
Type: toxicity, cell-based
Details: human
Summary of the method: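 At seeding, live cells were stained with Hoechst33342, BioTracker Green Microtubule Cytoskeleton Dye, MitoTracker Red and Annexin V Alexa Fluor 680. After compound addition they were imaged on a CQ1 microscope at 37°C and 5% CO2, and CellPathfinder machine-learning gating sorted them into Hoechst high-intensity objects or normal cells, with normal cells further split into healthy, pyknosed or fragmented nuclei and pyknosed cells into mitotic or apoptotic. Tubulin, mitochondrial-mass and membrane-permeability phenotypes are given as per cents of cells with healthy nuclei.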

[1] = 12 h, 1 µM, compound concentration 1 uM
[2] = 12 h, 10 µM, compound concentration 10 uM
[3] = 24 h, 1 µM, compound concentration 1 uM
[4] = 24 h, 10 µM, compound concentration 10 uM
[5] = 48 h, 1 µM, compound concentration 1 uM
[6] = 48 h, 10 µM, compound concentration 10 uM

For O=C1[C@H](Cc2ccc(O)cc2)N2C(=O)CCN(C(=O)NCc3ccccc3)[C@H]2CN1Cc1cccc2ccccc12, the “Population Apoptotic (%)” value [1] was 91% and 84%, the “Population Fragmented Nuclei (%)” value [1] was 13% and 21% and the “Population Healthy Nuclei (%)” value [1] was 74% and 66%. For the same molecule, the “Population Hoechst High Intensity Objects (%)” value [1] was 4% and 0%, the “Population Membrane Permeable-Phenotype (%)” value [1] was 4% and 5% and the “Population Mitochondria Different-Phenotype (%)” value [1] was 1% and 8%. The “Population Mitotic Cells (%)” value [1] was 8% and 15%, the “Population Normal (%)” value [1] was 96% and 99% and the “Population Pyknosed Nuclei (%)” value [1] was 12% and 11%. For the same molecule, the “Population Tubulin-Different-Phenotype (%)” value [1] was 1% and 4%, the “Total Cell Count” value [1] was 200 and 113 and the “Population Apoptotic (%)” value [2] was 60% and 72%. The “Population Fragmented Nuclei (%)” value [2] was 32% and 19%, the “Population Healthy Nuclei (%)” value [2] was 50% and 67% and the “Population Hoechst High Intensity Objects (%)” value [2] was 3% and 6%. The “Population Membrane Permeable-Phenotype (%)” value [2] was 55% and 38%, the “Population Mitochondria Different-Phenotype (%)” value [2] was 35% and 47% and the “Population Mitotic Cells (%)” value [2] was 40% and 27%. The “Population Normal (%)” value [2] was 96% and 93%, the “Population Pyknosed Nuclei (%)” value [2] was 17% and 13% and the “Population Tubulin-Different-Phenotype (%)” value [2] was 55% and 43%. The “Total Cell Count” value [2] was 207 and 88, the “Population Apoptotic (%)” value [3] was 80% and 88% and the “Population Fragmented Nuclei (%)” value [3] was 13% and 14%. For the same molecule, the “Population Healthy Nuclei (%)” value [3] was 73% and 71%, the “Population Hoechst High Intensity Objects (%)” value [3] was 2% and 1% and the “Population Membrane Permeable-Phenotype (%)” value [3] was 4% and 7%. The “Population Mitochondria Different-Phenotype (%)” value [3] was 1% and 5%, the “Population Mitotic Cells (%)” value [3] was 19% and 11% and the “Population Normal (%)” value [3] was 97% and 98%. The “Population Pyknosed Nuclei (%)” value [3] was 13% and 14%, the “Population Tubulin-Different-Phenotype (%)” value [3] was 2% and 4% and the “Total Cell Count” value [3] was 242 and 127. For the same molecule, the “Population Apoptotic (%)” value [4] was 65% and 85%, the “Population Fragmented Nuclei (%)” value [4] was 34% and 29% and the “Population Healthy Nuclei (%)” value [4] was 42% and 54%. For the same molecule, the “Population Hoechst High Intensity Objects (%)” value [4] was 3% and 5%, the “Population Membrane Permeable-Phenotype (%)” value [4] was 25% and 36% and the “Population Mitochondria Different-Phenotype (%)” value [4] was 23% and 38%. The “Population Mitotic Cells (%)” value [4] was 34% and 14%, the “Population Normal (%)” value [4] was 96% and 94% and the “Population Pyknosed Nuclei (%)” value [4] was 22% and 16%. For the same molecule, the “Population Tubulin-Different-Phenotype (%)” value [4] was 25% and 42%, the “Total Cell Count” value [4] was 214 and 91 and the “Population Apoptotic (%)” value [5] was 81% and 95%. The “Population Fragmented Nuclei (%)” value [5] was 15% and 16%, the “Population Healthy Nuclei (%)” value [5] was 73% and 67% and the “Population Hoechst High Intensity Objects (%)” value [5] was 3% and 5%. The “Population Membrane Permeable-Phenotype (%)” value [5] was 2% and 3%, the “Population Mitochondria Different-Phenotype (%)” value [5] was 2% and 0% and the “Population Normal (%)” value [5] was 96% and 94%. The “Population Pyknosed Nuclei (%)” value [5] was 11% and 15%, the “Population Tubulin-Different-Phenotype (%)” value [5] was 3% and 5% and the “Total Cell Count” value [5] was 326 and 168. The “Population Apoptotic (%)” value [6] was 82% and 81%, the “Population Fragmented Nuclei (%)” value [6] was 37% and 33% and the “Population Healthy Nuclei (%)” value [6] was 43% and 46%. The “Population Hoechst High Intensity Objects (%)” value [6] was 5% and 4%, the “Population Membrane Permeable-Phenotype (%)” value [6] was 28% and 22% and the “Population Mitochondria Different-Phenotype (%)” value [6] was 16% and 20%. For the same molecule, the “Population Mitotic Cells (%)” value [6] was 17% and 18%, the “Population Normal (%)” value [6] was 94% and 95% and the “Population Pyknosed Nuclei (%)” value [6] was 19% and 20%. The “Population Tubulin-Different-Phenotype (%)” value [6] was 19% and 18% and the “Total Cell Count” value [6] was 252 and 111.
For CC(C)CC(=O)Nc1cncc(-c2ccc3[nH]nc(-c4nc5c(-c6cccc(F)c6)cncc5[nH]4)c3c2)c1 [LORECIVIVINT], the “Population Apoptotic (%)” value [1] was 45.16% and 22.22%, the “Population Fragmented Nuclei (%)” value [1] was 2.6% and 2.94% and the “Population Healthy Nuclei (%)” value [1] was 88.44% and 83.82%. For the same molecule, the “Population Hoechst High Intensity Objects (%)” value [1] was 0%, the “Population Membrane Permeable-Phenotype (%)” value [1] was 5.23% and 5.26% and the “Population Mitotic Cells (%)” value [1] was 54.84% and 77.78%. For the same molecule, the “Population Normal (%)” value [1] was 100%, the “Population Pyknosed Nuclei (%)” value [1] was 8.96% and 13.24% and the “Population Tubulin-Different-Phenotype (%)” value [1] was 7.84% and 9.65%. The “Total Cell Count” value [1] was 346 and 136, the “Population Apoptotic (%)” value [2] was 60.48% and 43.06% and the “Population Fragmented Nuclei (%)” value [2] was 3.46% and 6.63%. For the same molecule, the “Population Healthy Nuclei (%)” value [2] was 55.31% and 53.59%, the “Population Hoechst High Intensity Objects (%)” value [2] was 0% and the “Population Membrane Permeable-Phenotype (%)” value [2] was 4.46% and 6.19%. The “Population Mitochondria Different-Phenotype (%)” value [2] was 0% and 2.06%, the “Population Mitotic Cells (%)” value [2] was 39.52% and 56.94% and the “Population Normal (%)” value [2] was 100%. The “Population Pyknosed Nuclei (%)” value [2] was 41.23% and 39.78%, the “Population Tubulin-Different-Phenotype (%)” value [2] was 8.04% and 1.03% and the “Total Cell Count” value [2] was 405 and 181. The “Population Apoptotic (%)” value [3] was 65.71% and 37.04%, the “Population Fragmented Nuclei (%)” value [3] was 3.06% and 4.14% and the “Population Healthy Nuclei (%)” value [3] was 87.22% and 77.24%. The “Population Hoechst High Intensity Objects (%)” value [3] was 0.28% and 0%, the “Population Membrane Permeable-Phenotype (%)” value [3] was 2.87% and 3.57% and the “Population Mitotic Cells (%)” value [3] was 34.29% and 62.96%. For the same molecule, the “Population Normal (%)” value [3] was 99.72% and 100%, the “Population Pyknosed Nuclei (%)” value [3] was 9.72% and 18.62% and the “Population Tubulin-Different-Phenotype (%)” value [3] was 5.73% and 4.46%. The “Total Cell Count” value [3] was 361 and 145, the “Population Apoptotic (%)” value [4] was 54.77% and 33.33% and the “Population Fragmented Nuclei (%)” value [4] was 3.76% and 6.3%. For the same molecule, the “Population Healthy Nuclei (%)” value [4] was 39.53% and 38.24%, the “Population Hoechst High Intensity Objects (%)” value [4] was 0% and the “Population Membrane Permeable-Phenotype (%)” value [4] was 4.17% and 5.49%. The “Population Mitochondria Different-Phenotype (%)” value [4] was 0.6% and 2.2%, the “Population Mitotic Cells (%)” value [4] was 45.23% and 66.67% and the “Population Normal (%)” value [4] was 100%. The “Population Pyknosed Nuclei (%)” value [4] was 56.71% and 55.46%, the “Population Tubulin-Different-Phenotype (%)” value [4] was 10.12% and 3.3% and the “Total Cell Count” value [4] was 425 and 238. For the same molecule, the “Population Apoptotic (%)” value [5] was 60.87% and 57%, the “Population Fragmented Nuclei (%)” value [5] was 5.63% and 2.11% and the “Population Healthy Nuclei (%)” value [5] was 42.54% and 27.46%. For the same molecule, the “Population Hoechst High Intensity Objects (%)” value [5] was 0%, the “Population Membrane Permeable-Phenotype (%)” value [5] was 3.31% and 7.69% and the “Population Mitochondria Different-Phenotype (%)” value [5] was 0% and 12.82%. For the same molecule, the “Population Mitotic Cells (%)” value [5] was 39.13% and 43%, the “Population Normal (%)” value [5] was 100% and the “Population Pyknosed Nuclei (%)” value [5] was 51.83% and 70.42%. The “Population Tubulin-Different-Phenotype (%)” value [5] was 7.95% and 10.26%, the “Total Cell Count” value [5] was 355 and 142 and the “Population Apoptotic (%)” value [6] was 66.91% and 37.27%. For the same molecule, the “Population Fragmented Nuclei (%)” value [6] was 5.11% and 2.77%, the “Population Healthy Nuclei (%)” value [6] was 33.11% and 33.6% and the “Population Hoechst High Intensity Objects (%)” value [6] was 0%. For the same molecule, the “Population Membrane Permeable-Phenotype (%)” value [6] was 5.37% and 9.41%, the “Population Mitochondria Different-Phenotype (%)” value [6] was 1.34% and 1.18% and the “Population Mitotic Cells (%)” value [6] was 33.09% and 62.73%. The “Population Normal (%)” value [6] was 100%, the “Population Pyknosed Nuclei (%)” value [6] was 61.78% and 63.64% and the “Total Cell Count” value [6] was 450 and 253.
